Laboratory results taken from ChEMBL document CHEMBL1926550, “Synthesis and antibacterial activity of naphthyridone derivatives containing mono/difluoro-methyloxime pyrrolidine scaffolds” (2012).
In brackets after ≈: the same amount, converted by molar mass.

Legend:
Format in all cases: functional
[1] = tested on: Staphylococcus epidermidis; assay: Antibacterial activity against methicillin-resistant Staphylococcus epidermidis 10-1 after 18 hrs by two fold serial dilution method; settings: 10-1, 18 h
Outline: (§1)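 Agar two-fold serial dilution in melted Mueller-Hinton agar, 128 to 0.008 μg/mL. Plates inoculated with 10⁴ cfu, incubated 35 °C for 18 h. MIC taken as lowest concentration giving no visible growth on the plate.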

Escherichia coli [2] = assay: Antibacterial activity against Escherichia coli 09-1 after 18 hrs by two fold serial dilution method; settings: 09-1, 18 h
Outline: (§2)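 Agar two-fold serial dilution in melted Mueller-Hinton agar, final concentrations 128 down to 0.008 μg/mL. Plates inoculated with 10⁴ cfu and incubated at 35 °C for 18 h. MIC taken as the lowest concentration giving no visible growth on the plate.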

Staphylococcus aureus [3] = assay: Antibacterial activity against Staphylococcus aureus ATCC 25923 after 18 hrs by two fold serial dilution method; settings: ATCC 25923, 18 h; outline: as §2
Enterococcus faecium [4] = assay: Antibacterial activity against Enterococcus faecium 09-6 after 18 hrs by two fold serial dilution method; settings: 09-6, 18 h; outline: as §2
Staphylococcus aureus [5] = assay: Antibacterial activity against methicillin-sensitive Staphylococcus aureus 10-2 after 18 hrs by two fold serial dilution method; settings: 10-2, 18 h; outline: as §2
Staphylococcus aureus [6] = assay: Antibacterial activity against methicillin-resistant Staphylococcus aureus 10-4 after 18 hrs by two fold serial dilution method; settings: 10-4, 18 h; outline: as §1
Klebsiella pneumoniae [7] = assay: Antibacterial activity against Klebsiella pneumoniae 09-2 after 18 hrs by two fold serial dilution method; settings: 09-2, 18 h; outline: as §2
Pseudomonas aeruginosa [8] = assay: Antibacterial activity against Pseudomonas aeruginosa 10-1 after 18 hrs by two fold serial dilution method; settings: 10-1, 18 h; outline: as §2
Pseudomonas aeruginosa [9] = assay: Antibacterial activity against Pseudomonas aeruginosa 10-3 after 18 hrs by two fold serial dilution method; settings: 10-3, 18 h; outline: as §2
Enterococcus faecium [10] = assay: Antibacterial activity against Enterococcus faecium 09-1 after 18 hrs by two fold serial dilution method; settings: 09-1, 18 h; outline: as §2
Klebsiella pneumoniae [11] = assay: Antibacterial activity against Klebsiella pneumoniae 10-3 infected KM mouse systemic infection model assessed as decrease in mouse mortality administered orally twice after 1 and 4 hrs post infection measured up to 7 days; settings: 10-3, po
Outline: (§3)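 Strains grown on MH agar at 35 °C for 18 h, suspended in gastric mucin. Male KM mice (19–21 g), groups of 10, infected intraperitoneally with 0.5 mL at 5–10× MLD. Four oral dose levels per drug at 1 and 4 h post infection. Mortality followed 7 days; ED50 with 95% confidence limits by Bliss method.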

Escherichia coli [12] = assay: Antibacterial activity against Escherichia coli 09-2 after 18 hrs by two fold serial dilution method; settings: 09-2, 18 h; outline: as §2
Staphylococcus aureus [13] = assay: Antibacterial activity against methicillin-resistant Staphylococcus aureus 10-1 after 18 hrs by two fold serial dilution method; settings: 10-1, 18 h; outline: as §1
[14] = tested on: Staphylococcus epidermidis; assay: Ratio of gemifloxacin ED50 to compound ED50 for methicillin-resistant Staphylococcus epidermidis 10-4 infected KM mouse systemic infection model
Klebsiella pneumoniae [15] = assay: Antibacterial activity against Klebsiella pneumoniae 10-1 after 18 hrs by two fold serial dilution method; settings: 10-1, 18 h; outline: as §2
Staphylococcus aureus [16] = assay: Antibacterial activity against methicillin-sensitive Staphylococcus aureus 10-3 after 18 hrs by two fold serial dilution method; settings: 10-3, 18 h; outline: as §2
Staphylococcus aureus [17] = assay: Antibacterial activity against methicillin-sensitive Staphylococcus aureus 10-6 after 18 hrs by two fold serial dilution method; settings: 10-6, 18 h; outline: as §2
Enterococcus faecalis [18] = assay: Antibacterial activity against Enterococcus faecalis 09-1 after 18 hrs by two fold serial dilution method; settings: 09-1, 18 h; outline: as §2
Staphylococcus aureus [19] = assay: Antibacterial activity against methicillin-sensitive Staphylococcus aureus 10-1 after 18 hrs by two fold serial dilution method; settings: 10-1, 18 h; outline: as §2
Staphylococcus aureus [20] = assay: Antibacterial activity against methicillin-sensitive Staphylococcus aureus 10-5 after 18 hrs by two fold serial dilution method; settings: 10-5, 18 h; outline: as §2
[21] = tested on: Staphylococcus epidermidis; assay: Antibacterial activity against methicillin-resistant Staphylococcus epidermidis 10-4 infected KM mouse systemic infection model assessed as decrease in mouse mortality administered orally twice after 1 and 4 hrs post infection measured up to 7 days; settings: 10-4, po; outline: as §3
[22] = tested on: Staphylococcus epidermidis; assay: Ratio of ciprofloxacin ED50 to compound ED50 for methicillin-resistant Staphylococcus epidermidis 10-4 infected KM mouse systemic infection model
Enterococcus faecium [23] = assay: Antibacterial activity against Enterococcus faecium 09-3 after 18 hrs by two fold serial dilution method; settings: 09-3, 18 h; outline: as §2
Staphylococcus aureus [24] = assay: Antibacterial activity against methicillin-resistant Staphylococcus aureus 10-2 after 18 hrs by two fold serial dilution method; settings: 10-2, 18 h; outline: as §1
Pseudomonas aeruginosa [25] = assay: Antibacterial activity against Pseudomonas aeruginosa 10-2 after 18 hrs by two fold serial dilution method; settings: 10-2, 18 h; outline: as §2
Enterococcus faecium [26] = assay: Antibacterial activity against Enterococcus faecium 09-5 after 18 hrs by two fold serial dilution method; settings: 09-5, 18 h; outline: as §2
Staphylococcus aureus [27] = assay: Antibacterial activity against methicillin-resistant Staphylococcus aureus 10-2 infected KM mouse systemic infection model assessed as decrease in mouse mortality administered orally twice after 1 and 4 hrs post infection measured up to 7 days; settings: 10-2, po; outline: as §3
Enterococcus faecium [28] = assay: Antibacterial activity against Enterococcus faecium 09-4 after 18 hrs by two fold serial dilution method; settings: 09-4, 18 h; outline: as §2
[29] = tested on: Staphylococcus epidermidis; assay: Antibacterial activity against methicillin-sensitive Staphylococcus epidermidis 10-2 after 18 hrs by two fold serial dilution method; settings: 10-2, 18 h; outline: as §2
Staphylococcus aureus [30] = assay: Antibacterial activity against methicillin-resistant Staphylococcus aureus 10-3 after 18 hrs by two fold serial dilution method; settings: 10-3, 18 h; outline: as §1
[31] = tested on: Staphylococcus epidermidis; assay: Antibacterial activity against methicillin-resistant Staphylococcus epidermidis 10-2 after 18 hrs by two fold serial dilution method; settings: 10-2, 18 h; outline: as §1
Enterococcus faecium [32] = assay: Antibacterial activity against Enterococcus faecium 09-2 after 18 hrs by two fold serial dilution method; settings: 09-2, 18 h; outline: as §2
Escherichia coli [33] = assay: Antibacterial activity against Escherichia coli 10-3 after 18 hrs by two fold serial dilution method; settings: 10-3, 18 h; outline: as §2
Escherichia coli [34] = assay: Antibacterial activity against Escherichia coli ATCC 25922 after 18 hrs by two fold serial dilution method; settings: ATCC 25922, 18 h; outline: as §2
[35] = tested on: Staphylococcus epidermidis; assay: Antibacterial activity against methicillin-resistant Staphylococcus epidermidis 10-4 after 18 hrs by two fold serial dilution method; settings: 10-4, 18 h; outline: as §1
Pseudomonas aeruginosa [36] = assay: Antibacterial activity against Pseudomonas aeruginosa ATCC 27853 after 18 hrs by two fold serial dilution method; settings: ATCC 27853, 18 h; outline: as §2
Pseudomonas aeruginosa [37] = assay: Antibacterial activity against Pseudomonas aeruginosa 10-1 infected KM mouse systemic infection model assessed as decrease in mouse mortality administered orally twice after 1 and 4 hrs post infection measured up to 7 days; settings: 10-1, po; outline: as §3
[38] = tested on: Staphylococcus epidermidis; assay: Antibacterial activity against methicillin-sensitive Staphylococcus epidermidis 10-1 after 18 hrs by two fold serial dilution method; settings: 10-1, 18 h; outline: as §2
Klebsiella pneumoniae [39] = assay: Antibacterial activity against Klebsiella pneumoniae 10-3 after 18 hrs by two fold serial dilution method; settings: 10-3, 18 h; outline: as §2
Escherichia coli [40] = assay: Antibacterial activity against Escherichia coli 10-1 after 18 hrs by two fold serial dilution method; settings: 10-1, 18 h; outline: as §2
Escherichia coli [41] = assay: Antibacterial activity against Escherichia coli 10-2 after 18 hrs by two fold serial dilution method; settings: 10-2, 18 h; outline: as §2
Escherichia coli [42] = assay: Antibacterial activity against Escherichia coli 09-3 after 18 hrs by two fold serial dilution method; settings: 09-3, 18 h; outline: as §2
Streptococcus pneumoniae = assay: Antibacterial activity against Streptococcus pneumoniae 10-1 after 18 hrs by two fold serial dilution method; settings: 10-1, 18 h; outline: as §2
Staphylococcus aureus [43] = assay: Antibacterial activity against methicillin-sensitive Staphylococcus aureus 10-4 after 18 hrs by two fold serial dilution method; settings: 10-4, 18 h; outline: as §2
Enterococcus faecalis [44] = assay: Antibacterial activity against Enterococcus faecalis 09-2 after 18 hrs by two fold serial dilution method; settings: 09-2, 18 h; outline: as §2
Escherichia coli [45] = assay: Antibacterial activity against Escherichia coli 10-2 infected KM mouse systemic infection model assessed as decrease in mouse mortality administered orally twice after 1 and 4 hrs post infection measured up to 7 days; settings: 10-2, po; outline: as §3

NCC1CN(c2nc3c(cc2F)c(=O)c(C(=O)O)cn3C2CC2)C/C1=N\OCF (racemic)
MIC [1]: 2 µg/mL (≈ 4.91 µM)
MIC (Escherichia coli [2]): 32 µg/mL (≈ 78.6 µM)
MIC (Staphylococcus aureus [3]): 0.015 µg/mL (≈ 0.0368 µM)
MIC (Enterococcus faecium [4]): 0.03 µg/mL (≈ 0.0736 µM)
MIC (Staphylococcus aureus [5]): 8 µg/mL (≈ 19.6 µM)
MIC (Staphylococcus aureus [6]): 64 µg/mL (≈ 157 µM)
MIC (Klebsiella pneumoniae [7]): 32 µg/mL (≈ 78.6 µM)
MIC (Pseudomonas aeruginosa [8]): 0.5 µg/mL (≈ 1.23 µM)
MIC (Pseudomonas aeruginosa [9]): 4 µg/mL (≈ 9.82 µM)
MIC (Enterococcus faecium [10]): 32 µg/mL (≈ 78.6 µM)
ED50 (Klebsiella pneumoniae [11]): > 160 mg/kg
MIC (Escherichia coli [12]): 32 µg/mL (≈ 78.6 µM)
MIC (Staphylococcus aureus [13]): 32 µg/mL (≈ 78.6 µM)
Ratio ED50 [14]: 3
MIC (Klebsiella pneumoniae [15]): 0.03 µg/mL (≈ 0.0736 µM)
MIC (Staphylococcus aureus [16]): 0.03 µg/mL (≈ 0.0736 µM)
MIC (Staphylococcus aureus [17]): 0.5 µg/mL (≈ 1.23 µM)
MIC (Enterococcus faecalis [18]): 8 µg/mL (≈ 19.6 µM)
MIC (Staphylococcus aureus [19]): 0.06 µg/mL (≈ 0.147 µM)
MIC (Staphylococcus aureus [20]): 0.125 µg/mL (≈ 0.307 µM)
ED50 [21]: 8 mg/kg
Ratio ED50 [22]: 3.1
MIC (Enterococcus faecium [23]): 16 µg/mL (≈ 39.3 µM)
MIC (Staphylococcus aureus [24]): 2 µg/mL (≈ 4.91 µM)
MIC (Pseudomonas aeruginosa [25]): 32 µg/mL (≈ 78.6 µM)
MIC (Enterococcus faecium [26]): 32 µg/mL (≈ 78.6 µM)
ED50 (Staphylococcus aureus [27]): 16.9 mg/kg
MIC (Enterococcus faecium [28]): 0.06 µg/mL (≈ 0.147 µM)
MIC [29]: 64 µg/mL (≈ 157 µM)
MIC (Staphylococcus aureus [30]): 32 µg/mL (≈ 78.6 µM)
MIC [31]: 1 µg/mL (≈ 2.45 µM)
MIC (Enterococcus faecium [32]): 32 µg/mL (≈ 78.6 µM)
MIC (Escherichia coli [33]): 16 µg/mL (≈ 39.3 µM)
MIC (Escherichia coli [34]): 0.008 µg/mL (≈ 0.0196 µM)
MIC [35]: 2 µg/mL (≈ 4.91 µM)
MIC (Pseudomonas aeruginosa [36]): 0.5 µg/mL (≈ 1.23 µM)
ED50 (Pseudomonas aeruginosa [37]): 39.3 mg/kg
MIC [38]: 32 µg/mL (≈ 78.6 µM)
MIC (Klebsiella pneumoniae [39]): 0.5 µg/mL (≈ 1.23 µM)
MIC (Escherichia coli [40]): 32 µg/mL (≈ 78.6 µM)
MIC (Escherichia coli [41]): 0.5 µg/mL (≈ 1.23 µM)
MIC (Escherichia coli [42]): 32 µg/mL (≈ 78.6 µM)
MIC (Streptococcus pneumoniae): 0.06 µg/mL (≈ 0.147 µM)
MIC (Staphylococcus aureus [43]): 0.25 µg/mL (≈ 0.614 µM)
MIC (Enterococcus faecalis [44]): 32 µg/mL (≈ 78.6 µM)
ED50 (Escherichia coli [45]): 8.79 mg/kg
